According to ChEMBL document CHEMBL5674881, “The therapeutic properties of resminostat for hepatocellular carcinoma” (2018):
Calls of active or inactive are those of the source. The calls are words filed in the database; no cut-off is given here.

Legend:
Hep 3B2 [1] = assay: Effect on human Hep3B cells assessed as reduction of HDAC global activity at 80 nM incubated for 24 hrs by FluoroFire HDAC Activity Assay Kit relative to control; assay type: functional; design: scale not given: the % may be the effect or the level left
In short: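 Hep3B cells treated 24 h with 80 nM drug, alone or with 30% SGBS conditioned medium. Lysates made with lysis reagent (15 min, room temperature, shaking), spun, and supernatant used. Preincubated 20 min at 37°C, then Emerald substrate added for 1 h at 37°C. Fluorescence read at Ex 490/Em 525 nm. HeLa nuclear extract as positive control, HeLa extract with trichostatin A as negative control (n = 3).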

HepG2 [2] = assay: Effect on human HepG2 cells assessed as reduction in HDAC1 mRNA level at 80 nM incubated for 24 hrs by qRT-PCR analysis; assay type: functional, cell-based
In short: (§1)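 HepG2 (EMEM) and Huh7 (DMEM) cells, both with 10% FBS, treated with 30% differentiated-SGBS conditioned medium with or without 80 nM drug. HDAC1 RNA given as fold change versus untreated cells or between treatments (n = 3).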

Hep 3B2 [3] = assay: Anti-proliferative activity against human Hep3B cells assessed as cell proliferation at incubated for 24 hrs by Fluoro Fire-Blue ProViaTox assay; assay type: functional, cell-based; conditions: dose 20-100 nM
Hep 3B2 [4] = assay: Anti-proliferative activity against human Hep3B cells assessed as reduced cell proliferation at 80 nM incubated for 24 hrs by Fluoro Fire-Blue ProViaTox assay; assay type: functional, cell-based
Huh-7 [5] = assay: Anti-proliferative activity against human Huh-7 cells assessed as reduced cell proliferation at 80 nM incubated for 24 hrs by Fluoro Fire-Blue ProViaTox assay; assay type: functional, cell-based
HepG2 [6] = assay: Anti-proliferative activity against human HepG2 cells assessed as reduced cell proliferation at 80 nM incubated for 24 hrs by Fluoro Fire-Blue ProViaTox assay; assay type: functional, cell-based
Hep 3B2 [7] = assay: Effect on human Hep3B cells assessed as reduction in HDAC1 mRNA level at 80 nM incubated for 24 hrs by qRT-PCR analysis; assay type: functional, cell-based
In short: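 RNA levels of HDAC1 and HDAC2 measured in Hep3B cells after 24 h with 80 nM drug, 17-AAG (50 nM) or the combination (n = 3). Cells grown in EMEM with 10% FBS at 37°C, 5% CO2.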

Huh-7 [8] = assay: Effect on human Huh-7 cells assessed as reduction in HDAC1 mRNA level at 80 nM incubated for 24 hrs by qRT-PCR analysis; assay type: functional, cell-based; in short: as §1
Hep 3B2 [9] = assay: Effect on human Hep3B cells assessed as reduction in HDAC2 mRNA level at 80 nM incubated for 24 hrs in presence of SGBS CM by qRT-PCR analysis; assay type: functional, cell-based
In short: (§2)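 Hep3B cells exposed to 30% conditioned medium from differentiated SGBS adipocytes, with or without 80 nM drug. HDAC1, 2 and 3 RNA given as fold change versus untreated cells or between treatments.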

Hep 3B2 [10] = assay: Effect on human Hep3B cells assessed as reduction in HDAC3 mRNA level at 80 nM incubated for 24 hrs in presence of SGBS CM by qRT-PCR analysis; assay type: functional, cell-based; in short: as §2
Hep 3B2 [11] = assay: Anti-proliferative activity against human Hep3B cells assessed as increase in Caspase 3 expression at 80 nM incubated for 24 hrs by qRT-PCR analysis; assay type: functional, cell-based
Hep 3B2 [12] = assay: Anti-proliferative activity against human Hep3B cells assessed as increase in cleaved Caspase 8 level at 80 nM incubated for 24 hrs in presence of SGBS CM by Tetraplex-Assay Kit analysis; assay type: functional, cell-based
In short: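 Hep3B seeded at 20000 cells/well overnight, then treated with 30% differentiated SGBS conditioned medium with or without resminostat 80 nM for 24 h. Tetraplex caspase substrate buffer added during treatment for real-time cleavage read-out: Caspase 3/7 at Ex 535/Em 620 nm, Caspase 8 at Ex 490/Em 525 nm, Caspase 9 at Ex 370/Em 450 nm. Compared with controls or between treatments; n = 3.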

Hep 3B2 [13] = assay: Downregulation of BCL2 expression in human Hep3B cells at 80 nM incubated for 24 hrs by qRT-PCR analysis; assay type: functional, cell-based
Hep 3B2 [14] = assay: Upregulation of BIM expression in human Hep3B cells at 80 nM incubated for 24 hrs by qRT-PCR analysis; assay type: functional, cell-based
In short: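 RNA levels of BCL-2, BIM, BAX and BAD measured in Hep3B cells after 24 h with 80 nM drug. Triplicates, three independent experiments, t-test.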

Hep 3B2 [15] = assay: Anti-proliferative activity against human Hep3B cells assessed as increase in BAX mRNA level at 80 nM incubated for 24 hrs by qRT-PCR analysis; assay type: functional, cell-based
Hep 3B2 [16] = assay: Anti-proliferative activity against human Hep3B cells assessed as decrease in Cyclin D1 expression at 80 nM incubated for 24 hrs in presence of SGBS CM by qRT-PCR analysis; assay type: functional, cell-based
Hep 3B2 [17] = assay: Anti-proliferative activity against human Hep3B cells assessed as increase in p21 mRNA expression at 80 nM incubated for 24 hrs in presence of SGBS CM by qRT-PCR analysis; assay type: functional, cell-based
Hep 3B2 [18] = assay: Anti-proliferative activity against human Hep3B cells assessed as decrease in VEGF mRNA level at 80 nM incubated for 24 hrs in presence of SGBS CM by qRT-PCR analysis; assay type: functional, cell-based
Hep 3B2 [19] = assay: Anti-proliferative activity against human Hep3B cells assessed as decrease in leptin mRNA level at 80 nM incubated for 24 hrs in presence of SGBS CM by qRT-PCR analysis; assay type: functional, cell-based
Hep 3B2 [20] = assay: Anti-proliferative activity against human Hep3B cells assessed as decrease in TNF-alpha mRNA level at 80 nM incubated for 24 hrs in presence of SGBS CM by qRT-PCR analysis; assay type: functional, cell-based
Hep 3B2 [21] = assay: Downregulation of EZH2 expression in human Hep3B cells at 80 nM incubated for 24 hrs in presence of GSK343 by qRT-PCR analysis; assay type: functional, cell-based
Hep 3B2 [22] = assay: Downregulation of HSP90 mRNA expression in human Hep3B cells at 80 nM incubated for 24 hrs in presence of 17-AAG by qRT-PCR analysis; assay type: functional, cell-based
Hep 3B2 [23] = assay: Downregulation of STAT3 mRNA expression in human Hep3B cells at 80 nM incubated for 24 hrs in presence of 17-AAG by qRT-PCR analysis; assay type: functional, cell-based
In short: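 Hep3B cells given 80 nM drug, 17-AAG (50 nM) or both for 24 h. STAT3 and a gene panel (BCL-2, HSP90, ZFP64) measured at RNA level. Triplicates, three independent experiments, mean ± SD.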

Hep 3B2 [24] = assay: Anti-proliferative activity against human Hep3B cells assessed as reduction in cell viability at 80 nM incubated for 24 hrs in presence of SC1 by Fluoro Fire-Blue ProViaTox assay relative to control; assay type: functional, cell-based
Hep 3B2 [25] = assay: Anti-proliferative activity against human Hep3B cells assessed as reduction in cell viability at 80 nM incubated for 24 hrs in presence of doxorubicin by Fluoro Fire-Blue ProViaTox assay relative to control; assay type: functional, cell-based
Hep 3B2 [26] = assay: Anti-proliferative activity against human Hep3B cells assessed as reduction in Vimentin protein expression level by measuring green fluorescence at 80 nM incubated for 24 hrs in presence of SGBS CM by immunofluorescence analysis

For CN(C)Cc1ccc(S(=O)(=O)n2ccc(/C=C/C(=O)NO)c2)cc1 [RESMINOSTAT], the Activity (Hep 3B2 [1]) was 62.33%, the Activity (HepG2 [2]) was “Active” and the Activity (Hep 3B2 [3]) was “Dose-Dependent Effect”. The Activity (Hep 3B2 [4]) was “Active”, the Activity (Huh-7 [5]) was “Active” and the Activity (HepG2 [6]) was “Active”. The Activity (Hep 3B2 [7]) was “Active”, the Activity (Huh-7 [8]) was “Active” and the Activity (Hep 3B2 [9]) was “Active”. For the same molecule, the Activity (Hep 3B2 [10]) was “Active”, the Activity (Hep 3B2 [11]) was “Active” and the Activity (Hep 3B2 [12]) was “Active”. For the same molecule, the Activity (Hep 3B2 [13]) was “Active”, the Activity (Hep 3B2 [14]) was “Active” and the Activity (Hep 3B2 [15]) was “Active”. The Activity (Hep 3B2 [16]) was “Active”, the Activity (Hep 3B2 [17]) was “Active” and the Activity (Hep 3B2 [18]) was “Active”. The Activity (Hep 3B2 [19]) was “Active”, the Activity (Hep 3B2 [20]) was “Active” and the Activity (Hep 3B2 [21]) was “Active”. For the same molecule, the Activity (Hep 3B2 [22]) was “Active”, the Activity (Hep 3B2 [23]) was “Active” and the Activity (Hep 3B2 [24]) was “Active”. The Activity (Hep 3B2 [25]) was “Active” and the Activity (Hep 3B2 [26]) was “Active”.
